For 20 compounds, MIC results are on record in ChEMBL document CHEMBL3351768, “7-(4-Alkylidenylpiperidinyl)-quinolone bacterial topoisomerase inhibitors” (2014).

The term MIC denotes the least concentration at which growth counts as inhibited.

Assay type in all cases: functional
Assay [1] has as its system Staphylococcus aureus. The assay can be described thus: Antibacterial activity against ciprofloxacin-susceptible Staphylococcus aureus OC4172 by broth microdilution method. The essentials:
(§1)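 MIC by broth microdilution following CLSI M07-A9 guidelines for aerobically growing bacteria. Where a compound was tested more than once, across several test dates or batches, the modal MIC is reported.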

Assay [2] deals with Streptococcus pneumoniae. Briefly: Antibacterial activity against ciprofloxacin-resistant Streptococcus pneumoniae OC6608 clinical isolate by broth microdilution method. Background: Dilution methods test growth across graded concentrations, often in twofold steps.
The subject of assay [3] is Streptococcus pneumoniae. Briefly: Antibacterial activity against ciprofloxacin-resistant Streptococcus pneumoniae OC5465 clinical isolate by broth microdilution method.
Assay [4] has as its system Streptococcus pneumoniae. The assay can be described thus: Antibacterial activity against ciprofloxacin-resistant Streptococcus pneumoniae OC6578 clinical isolate by broth microdilution method.
Assay [5] deals with Streptococcus pneumoniae. The assay can be described thus: Antibacterial activity against ciprofloxacin-susceptible Streptococcus pneumoniae ATCC49619 by broth microdilution method. The essentials:
as §1

A further assay has as its system Escherichia coli. The assay can be described thus: Antibacterial activity against Escherichia coli ATCC 25922 by broth microdilution method. The method in brief:
as §1

Assay [6] relates to Staphylococcus epidermidis. The assay can be described thus: Antibacterial activity against methicillin-resistant Staphylococcus epidermidis OC5340 by broth microdilution method. The method in brief: (§2)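 Broth microdilution MIC per CLSI M07-A9 guidelines for aerobically growing bacteria. Where a compound was tested several times (multiple test dates and batches), the modal MIC is reported.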

Assay [7] deals with Staphylococcus aureus. Briefly: Antibacterial activity against methicillin-resistant Staphylococcus aureus OC2805 by broth microdilution method. The essentials:
as §2

Each structure is given as a SMILES string. ≈ marks a conversion by molar mass, not a printed value.

For `COc1c(N2CCC(=C(Cl)CN(C)C)CC2)c(F)cc2c(=O)c(C(=O)O)cn(C3CC3)c12`, the MIC against Staphylococcus aureus [1] came out at 0.25 mg/L (≈ 0.539 µM); against Streptococcus pneumoniae [2], 8 mg/L (≈ 17.2 µM); in the assay with Streptococcus pneumoniae [3], 2 mg/L (≈ 4.31 µM); in the assay on Streptococcus pneumoniae [4] it was 8 mg/L (≈ 17.2 µM); in the assay with Streptococcus pneumoniae [5] it was 0.5 mg/L (≈ 1.08 µM).

As for `NCC=C1CCN(c2nc3c(cc2F)c(=O)c(C(=O)O)cn3C2CC2)CC1`, the MIC stood at 0.12 mg/L (≈ 0.322 µM) with Staphylococcus aureus [1], 8 mg/L (≈ 21.5 µM) against Streptococcus pneumoniae [2], 8 mg/L (≈ 21.5 µM) with Streptococcus pneumoniae [4] and 0.5 mg/L (≈ 1.34 µM) in the assay with Streptococcus pneumoniae [5].

As to `NCC(F)=C1CCN(c2nc3c(cc2F)c(=O)c(C(=O)O)cn3C2CC2)CC1`, the minimal inhibitory concentration (MIC) in the assay on Staphylococcus aureus [1] stood at 0.03 mg/L (≈ 0.0768 µM); against Streptococcus pneumoniae [2], 2 mg/L (≈ 5.12 µM); in the assay on Streptococcus pneumoniae [3], 1 mg/L (≈ 2.56 µM); in the assay with Streptococcus pneumoniae [4] it was 0.5 mg/L (≈ 1.28 µM); against Streptococcus pneumoniae [5] it was 0.12 mg/L (≈ 0.307 µM).

For the compound `CC(CN)=C1CCN(c2nc3c(cc2F)c(=O)c(C(=O)O)cn3C2CC2)CC1`, the MIC was determined as 0.06 mg/L (≈ 0.155 µM) against Staphylococcus aureus [1]; 0.25 mg/L (≈ 0.647 µM) in the assay on Streptococcus pneumoniae [2]; 1 mg/L (≈ 2.59 µM) in the assay on Streptococcus pneumoniae [3]; 1 mg/L (≈ 2.59 µM) against Streptococcus pneumoniae [4]; 0.12 mg/L (≈ 0.311 µM) with Streptococcus pneumoniae [5].

As to `NCC(Cl)=C1CCN(c2nc3c(cc2F)c(=O)c(C(=O)O)cn3C2CC2)CC1`, the MIC turned out to be 0.06 mg/L (≈ 0.147 µM) against Staphylococcus aureus [1]; 1 mg/L (≈ 2.46 µM) with Streptococcus pneumoniae [2]; 1 mg/L (≈ 2.46 µM) with Streptococcus pneumoniae [3]; 0.25 mg/L (≈ 0.614 µM) against Streptococcus pneumoniae [4]; 0.12 mg/L (≈ 0.295 µM) against Streptococcus pneumoniae [5].

Regarding `NCC(F)=C1CCN(c2cc3c(cc2F)c(=O)c(C(=O)O)cn3C2CC2)CC1`, the MIC turned out to be 0.03 mg/L (≈ 0.077 µM) in the assay with Staphylococcus aureus [1], 1 mg/L (≈ 2.57 µM) against Streptococcus pneumoniae [4] and 0.06 mg/L (≈ 0.154 µM) against Streptococcus pneumoniae [5].

Take `CC(CN)=C1CCN(c2cc3c(cc2F)c(=O)c(C(=O)O)cn3C2CC2)CC1`: the MIC against Staphylococcus aureus [1] was 0.12 mg/L (≈ 0.311 µM); with Streptococcus pneumoniae [2], 8 mg/L (≈ 20.8 µM); with Streptococcus pneumoniae [3], 8 mg/L (≈ 20.8 µM); against Streptococcus pneumoniae [4], 2 mg/L (≈ 5.19 µM); against Streptococcus pneumoniae [5], 1 mg/L (≈ 2.59 µM).

As to `NCC(Cl)=C1CCN(c2cc3c(cc2F)c(=O)c(C(=O)O)cn3C2CC2)CC1`, the MIC against Staphylococcus aureus [1] was found to be 0.03 mg/L (≈ 0.0739 µM); against Streptococcus pneumoniae [3] it was 1 mg/L (≈ 2.46 µM); against Streptococcus pneumoniae [4] it was 0.5 mg/L (≈ 1.23 µM); against Streptococcus pneumoniae [5], 0.12 mg/L (≈ 0.296 µM).

`C[C@H]1COc2c(N3CCC(=C(Cl)CN)CC3)c(F)cc3c(=O)c(C(=O)O)cn1c23`: the MIC is at most 0.015 mg/L against Staphylococcus aureus [1]; 0.25 mg/L (≈ 0.593 µM) with Streptococcus pneumoniae [2]; 0.5 mg/L (≈ 1.19 µM) in the assay with Streptococcus pneumoniae [3]; 0.25 mg/L (≈ 0.593 µM) against Streptococcus pneumoniae [4]; 0.03 mg/L (≈ 0.0711 µM) in the assay with Streptococcus pneumoniae [5].

On to `NCC(F)=C1CCN(c2c(F)cc3c(=O)c(C(=O)O)cn(C4CC4)c3c2OC(F)F)CC1`, for which the MIC stood at 0.06 mg/L (≈ 0.132 µM) against Staphylococcus aureus [1]; 0.25 mg/L (≈ 0.549 µM) in the assay on Streptococcus pneumoniae [2]; 0.25 mg/L (≈ 0.549 µM) against Streptococcus pneumoniae [3]; 2 mg/L (≈ 4.39 µM) in the assay on Streptococcus pneumoniae [4]; 0.25 mg/L (≈ 0.549 µM) against Streptococcus pneumoniae [5].

With `NCC(Cl)=C1CCN(c2c(F)cc3c(=O)c(C(=O)O)cn(C4CC4)c3c2OC(F)F)CC1`, the minimal inhibitory concentration (MIC) in the assay on Escherichia coli came out at 0.5 mg/L (≈ 1.06 µM); in the assay with Staphylococcus aureus [1], 0.06 mg/L (≈ 0.127 µM); in the assay with Streptococcus pneumoniae [2] it was 0.5 mg/L (≈ 1.06 µM); in assay [6], 0.5 mg/L (≈ 1.06 µM); in the assay with Streptococcus pneumoniae [3], 0.12 mg/L (≈ 0.254 µM); in the assay on Streptococcus pneumoniae [4], 1 mg/L (≈ 2.12 µM). For the same compound, the values for the MIC in the assay with Staphylococcus aureus [7] and with Streptococcus pneumoniae [5] were 1 mg/L (≈ 2.12 µM) and 0.12 mg/L (≈ 0.254 µM), respectively.

Take `COc1c(N2CCC(=C(F)CN)CC2)c(F)cc2c(=O)c(C(=O)O)cn(C3CC3)c12`: the MIC turned out to be 0.03 mg/L (≈ 0.0715 µM) in the assay with Staphylococcus aureus [1]; 0.5 mg/L (≈ 1.19 µM) against Streptococcus pneumoniae [2]; 0.5 mg/L (≈ 1.19 µM) against Streptococcus pneumoniae [3]; 1 mg/L (≈ 2.38 µM) against Streptococcus pneumoniae [4]; 0.12 mg/L (≈ 0.286 µM) in the assay with Streptococcus pneumoniae [5].

As to `COc1c(N2CCC(=C(C)CN)CC2)c(F)cc2c(=O)c(C(=O)O)cn(C3CC3)c12`, the MIC in the assay with Staphylococcus aureus [1] turned out to be 0.03 mg/L (≈ 0.0722 µM); against Streptococcus pneumoniae [3], 0.25 mg/L (≈ 0.602 µM); in the assay with Streptococcus pneumoniae [4] it was 0.25 mg/L (≈ 0.602 µM); against Streptococcus pneumoniae [5] it was 0.12 mg/L (≈ 0.289 µM).

Consider `COc1c(N2CCC(=C(Cl)CN)CC2)c(F)cc2c(=O)c(C(=O)O)cn(C3CC3)c12`, for which the MIC is 0.25 mg/L (≈ 0.574 µM) in the assay on Escherichia coli; at most 0.015 mg/L with Staphylococcus aureus [1]; 0.25 mg/L (≈ 0.574 µM) against Streptococcus pneumoniae [2]; 0.25 mg/L (≈ 0.574 µM) in assay [6]; 0.25 mg/L (≈ 0.574 µM) in the assay on Streptococcus pneumoniae [3]; 0.25 mg/L (≈ 0.574 µM) in the assay on Streptococcus pneumoniae [4]. Also, the minimal inhibitory concentration (MIC) in the assay on Staphylococcus aureus [7] was 0.25 mg/L (≈ 0.574 µM); with Streptococcus pneumoniae [5] it was 0.06 mg/L (≈ 0.138 µM).

For `CNCC(Cl)=C1CCN(c2c(F)cc3c(=O)c(C(=O)O)cn(C4CC4)c3c2OC)CC1`, the MIC in the assay with Escherichia coli is 0.5 mg/L (≈ 1.11 µM); with Staphylococcus aureus [1], at most 0.015 mg/L; against Streptococcus pneumoniae [2], 0.25 mg/L (≈ 0.556 µM); in assay [6], 0.5 mg/L (≈ 1.11 µM); in the assay with Streptococcus pneumoniae [3] it was 0.25 mg/L (≈ 0.556 µM); with Streptococcus pneumoniae [4] it was 0.5 mg/L (≈ 1.11 µM). Further, the MIC against Staphylococcus aureus [7] is 0.5 mg/L (≈ 1.11 µM); against Streptococcus pneumoniae [5], 0.06 mg/L (≈ 0.133 µM).

For `COc1c(N2CCC(=C(Cl)CNC(C)C)CC2)c(F)cc2c(=O)c(C(=O)O)cn(C3CC3)c12`, the minimal inhibitory concentration (MIC) worked out at 0.12 mg/L (≈ 0.251 µM) with Staphylococcus aureus [1], 2 mg/L (≈ 4.18 µM) against Streptococcus pneumoniae [3], 4 mg/L (≈ 8.37 µM) against Streptococcus pneumoniae [4] and 0.5 mg/L (≈ 1.05 µM) in the assay on Streptococcus pneumoniae [5].

Take `CCNCC(Cl)=C1CCN(c2c(F)cc3c(=O)c(C(=O)O)cn(C4CC4)c3c2OC)CC1`: the MIC against Staphylococcus aureus [1] turned out to be 0.12 mg/L (≈ 0.259 µM); against Streptococcus pneumoniae [2], 1 mg/L (≈ 2.16 µM); against Streptococcus pneumoniae [3], 1 mg/L (≈ 2.16 µM); against Streptococcus pneumoniae [4], 1 mg/L (≈ 2.16 µM); against Streptococcus pneumoniae [5], 0.25 mg/L (≈ 0.539 µM).

With `CC1COc2c(N3CCC(=C(F)CN)CC3)c(F)cc3c(=O)c(C(=O)O)cn1c23` (racemic), the MIC worked out at 0.25 mg/L (≈ 0.617 µM) in the assay on Staphylococcus aureus [1]; 2 mg/L (≈ 4.93 µM) against Streptococcus pneumoniae [2]; 8 mg/L (≈ 19.7 µM) against Streptococcus pneumoniae [3]; 8 mg/L (≈ 19.7 µM) in the assay with Streptococcus pneumoniae [4]; 0.5 mg/L (≈ 1.23 µM) with Streptococcus pneumoniae [5].

Take `CC(CN)=C1CCN(c2c(F)cc3c(=O)c(C(=O)O)cn4c3c2OCC4C)CC1` (racemic): the MIC against Staphylococcus aureus [1] was 0.5 mg/L (≈ 1.25 µM); against Streptococcus pneumoniae [2], 4 mg/L (≈ 9.96 µM); with Streptococcus pneumoniae [3], over 16 mg/L; with Streptococcus pneumoniae [4] it was over 16 mg/L; against Streptococcus pneumoniae [5], 1 mg/L (≈ 2.49 µM).

Turning to `O=C(O)c1cn(C2CC2)c2cc(N3CCNCC3)c(F)cc2c1=O` [CIPROFLOXACIN], the MIC against Staphylococcus aureus [1] is 0.12 mg/L (≈ 0.362 µM); in assay [6], 8 mg/L (≈ 24.1 µM); against Streptococcus pneumoniae [5] it was 1 mg/L (≈ 3.02 µM).
